From ChEMBL document CHEMBL1122734, “A novel peptide delivery system involving peptidase activated prodrugs as antimicrobial agents. Synthesis and biological activity of peptidyl derivatives of 5-fluorouracil” (J Med Chem, 1984)
Values after ≈ are worked out from the molar mass of the structure shown.

Tests used:
Homo sapiens [1] = organism: Homo sapiens; experiment: Stability in human serum at the time of zero(0) hours, stability was measured by in the form of percent Fluoro uracil; assay type: ADME
Procedure, shortened: (§1)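 A 1:1 mixture of the L,L and L,D peptide diastereomers was added as powder to undiluted serum at 0.5 mg/mL and held at 37 °C. Samples were taken at time points, filtered through glass fiber, and analysed by reversed-phase (RP-18) HPLC. Values are the increase in percent free 5-FU.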

Mus musculus [2] = organism: Mus musculus; experiment: Stability in mouse serum at the time of 5 hours, stability was measured by in the form of percent Fluoro uracil; assay type: ADME; procedure, shortened: as §1
[3] = Stability in water (H20) at the time of 240 hours, stability was measured by in the form of percent Fluoro uracil; assay type: physicochemical; conditions: buffer
Procedure, shortened: (§2)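 A 1:1 mixture of the L,L and L,D peptide diastereomers was added at 0.5 mg/mL to distilled water and kept at 23 °C. Samples were taken over time, filtered through glass fiber, and analysed by RP-18 HPLC. Values are the percent free 5-FU formed.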

Candida albicans [4] = experiment: Compound is evaluated for minimum inhibitory concentrations against Candida albicans strain B311; assay type: functional
Procedure, shortened: (§3)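 Twofold broth dilution in yeast carbon base medium with lysine 200 µg/mL. Final inoculum was approximately 10^4-10^5 cfu/mL, incubated overnight at 37 °C. MIC was taken as the lowest concentration giving complete growth inhibition.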

Escherichia coli [5] = experiment: Compound is evaluated for antagonistic activity against Escherichia coli M2626 at […]; assay type: functional
Escherichia coli [6] = experiment: 2 mg/disk of dialanine was codisked on the compound and evaluated for antagonistic activity against Escherichia coli M2626,at 1.5 ug/disk; assay type: functional
Procedure, shortened: (§4)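 Disk diffusion on E. coli seeded agar plates. Culture grown in trypticase soy broth for 7 h at 37 °C with shaking at 250 rpm, then 1 mL per litre of agar medium; plates made as for C. albicans but with M-9 medium. Peptide in water absorbed onto 6.35-mm paper disks. Antagonism tested by placing a second disk with noninhibitory di- or tripeptide over the test disk. Plates incubated 24 h at 37 °C; inhibition zones read.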

Candida albicans [7] = experiment: Compound is evaluated for minimum inhibitory concentrations against Candida albicans strain 3153A; assay type: functional; procedure, shortened: as §3
Candida albicans [8] = experiment: Compound is evaluated for minimum inhibitory concentrations against Candida albicans strain BC759; assay type: functional; procedure, shortened: as §3
Escherichia coli [9] = experiment: Compound is evaluated for antagonistic activity against Escherichia coli M2626 at 6.0 ug/disk; assay type: functional; procedure, shortened: as §4
Mus musculus [10] = organism: Mus musculus; experiment: Stability in mouse serum at the time of 24 hours, stability was measured by in the form of percent Fluoro uracil; assay type: ADME; procedure, shortened: as §1
[11] = Stability in water (H20) at the time of zero(0) hours, stability was measured by in the form of percent Fluoro uracil; assay type: physicochemical; conditions: buffer; procedure, shortened: as §2
Mus musculus [12] = organism: Mus musculus; experiment: Stability in mouse serum at the time of zero(0) hours, stability was measured by in the form of percent Fluoro uracil; assay type: ADME; procedure, shortened: as §1
Mus musculus [13] = organism: Mus musculus; experiment: Stability in mouse serum at the time of 0.5 hours, stability was measured by in the form of percent Fluoro uracil; assay type: ADME; procedure, shortened: as §1
Escherichia coli [14] = experiment: 2 mg/disk of dialanine was codisked on the compound and evaluated for antagonistic activity against Escherichia coli M2626,at […]; assay type: functional
Homo sapiens [15] = organism: Homo sapiens; experiment: Stability in human serum at the time of 1.5 hours, stability was measured by in the form of percent Fluoro uracil; assay type: ADME; procedure, shortened: as §1
Escherichia coli [16] = experiment: Compound is evaluated for antagonistic activity against Escherichia coli M2626 at 25.0 ug/disk; assay type: functional; procedure, shortened: as §4
Escherichia coli [17] = experiment: Compound is evaluated for antagonistic activity against Escherichia coli M2626 at 3.0 ug/disk; assay type: functional; procedure, shortened: as §4
Homo sapiens [18] = organism: Homo sapiens; experiment: Stability in human serum at the time of 24 hours, stability was measured by in the form of percent Fluoro uracil; assay type: ADME; procedure, shortened: as §1
Mus musculus [19] = organism: Mus musculus; experiment: Stability in mouse serum at the time of 2.5 hours, stability was measured by in the form of percent Fluoro uracil; assay type: ADME; procedure, shortened: as §1
Homo sapiens [20] = organism: Homo sapiens; experiment: Stability in human serum at the time of 5 hours, stability was measured by in the form of percent Fluoro uracil; assay type: ADME; procedure, shortened: as §1
Mus musculus [21] = organism: Mus musculus; experiment: Stability in mouse serum at the time of 1.5 hours, stability was measured by in the form of percent Fluoro uracil; assay type: ADME; procedure, shortened: as §1
Escherichia coli [22] = experiment: 2 mg/disk of dialanine was codisked on the compound and evaluated for antagonistic activity against Escherichia coli M2626,at 3.0 ug/disk; assay type: functional; procedure, shortened: as §4
Escherichia coli [23] = experiment: Compound is evaluated for antagonistic activity against Escherichia coli M2626 at 1.5 ug/disk; assay type: functional; procedure, shortened: as §4
Homo sapiens [24] = organism: Homo sapiens; experiment: Stability in human serum at the time of 50 hours, stability was measured by in the form of percent Fluoro uracil; assay type: ADME; procedure, shortened: as §1
Homo sapiens [25] = organism: Homo sapiens; experiment: Stability in human serum at the time of 0.5 hours, stability was measured by in the form of percent Fluoro uracil; assay type: ADME; procedure, shortened: as §1
Escherichia coli [26] = experiment: 2 mg/disk of dialanine was codisked on the compound and evaluated for antagonistic activity against Escherichia coli M2626,at 6.0 ug/disk; assay type: functional; procedure, shortened: as §4
Candida albicans [27] = experiment: Compound is evaluated for disk diffusion assay of the activity against Candida albicans B-311 at 1.5 ug/disk; assay type: functional
Procedure, shortened: (§5)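 Cells grown 7 h at 37 °C in trypticase soy broth with shaking at 250 rpm. 1 mL of culture was seeded into 1 L of yeast carbon base agar with lysine 200 µg/mL, and 15 mL was poured per plate. Peptides in water were loaded onto 6.35-mm paper disks. Plates were incubated 24 h at 37 °C and inhibition zones read.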

Candida albicans [28] = experiment: Compound is evaluated for disk diffusion assay of the activity against Candida albicans B-311 at […]; assay type: functional
Candida albicans [29] = experiment: Compound is evaluated for disk diffusion assay of the activity against Candida albicans B-311 at 6.0 ug/disk; assay type: functional; procedure, shortened: as §5
Candida albicans [30] = experiment: Compound is evaluated for disk diffusion assay of the activity against Candida albicans B-311 at 25.0 ug/disk; assay type: functional; procedure, shortened: as §5
Candida albicans [31] = experiment: Compound is evaluated for disk diffusion assay of the activity against Candida albicans B-311 at 3.0 ug/disk; assay type: functional; procedure, shortened: as §5
[32] = Candida albicans, read-out: MIC

What does the source list for C[C@H](N)C(=O)NC(C(=O)O)n1cc(F)c(=O)[nH]c1=O (some centres undefined)?
Serum stability (Homo sapiens [1]): 0; Serum stability (Mus musculus [2]): 43; Serum stability [3]: 9; MIC (Candida albicans [4]; [32]): 25 µg/mL (≈ 91.2 µM); Zone size (Escherichia coli [5]): 26 mm; Zone size (Escherichia coli [6]): 0 mm; MIC (Candida albicans [7]; [32]): 25 µg/mL (≈ 91.2 µM); MIC (Candida albicans [8]; [32]): 6.3 µg/mL (≈ 23 µM); Zone size (Escherichia coli [9]): 27 mm; Serum stability (Mus musculus [10]): 53; Serum stability [11]: 0; Serum stability (Mus musculus [12]): 0; Serum stability (Mus musculus [13]): 12; Zone size (Escherichia coli [14]): 0 mm; Serum stability (Homo sapiens [15]): 7; Zone size (Escherichia coli [16]): 31 mm; Zone size (Escherichia coli [17]): 25 mm; Serum stability (Homo sapiens [18]): 16; Serum stability (Mus musculus [19]): 36; Serum stability (Homo sapiens [20]): 15; Serum stability (Mus musculus [21]): 27; Zone size (Escherichia coli [22]): 0 mm; Zone size (Escherichia coli [23]): 22 mm; Serum stability (Homo sapiens [24]): 25; Serum stability (Homo sapiens [25]): 3; Zone size (Escherichia coli [26]): 0 mm

Which results are given for C[C@H](N)C(=O)N[C@@H](C(=O)O)n1cc(F)c(=O)[nH]c1=O (stereo in doubt; 8a(L,L))?
MIC (Candida albicans [4]): 12.5 µg/mL (≈ 45.6 µM); Activity (Candida albicans [27]): 16; Activity (Candida albicans [28]): 26; MIC (Candida albicans [7]): 12.5 µg/mL (≈ 45.6 µM); MIC (Candida albicans [8]): 1.6 µg/mL (≈ 5.83 µM); Activity (Candida albicans [29]): 22; Activity (Candida albicans [30]): 30; Activity (Candida albicans [31]): 20

What does the source list for C[C@H](N)C(=O)N[C@@H](C(=O)O)n1cc(F)c(=O)[nH]c1=O (stereo in doubt; 8b(L,D))?
MIC (Candida albicans [4]): >100 µg/mL; Activity (Candida albicans [27]): 0; Activity (Candida albicans [28]): 0; MIC (Candida albicans [7]): >100 µg/mL; MIC (Candida albicans [8]): >100 µg/mL; Activity (Candida albicans [29]): 0; Activity (Candida albicans [30]): 0; Activity (Candida albicans [31]): 0

With O=c1[nH]cc(F)c(=O)[nH]1 [FLUOROURACIL] as the molecule, how does the MIC (Candida albicans [4]; [32]) read?
Its MIC is 4 µg/mL (≈ 30.8 µM).

What about the Activity (Candida albicans [27]) of the same molecule?
Its Activity is 22.

And the Zone size (Escherichia coli [5])?
The Zone size was 41 mm.

And the Zone size (Escherichia coli [6])?
The Zone size was 33 mm.

What about the Activity (Candida albicans [28]) of the same molecule?
The Activity was 40.

And the MIC (Candida albicans [7]; [32])?
Its MIC is 1 µg/mL (≈ 7.69 µM).

And the MIC (Candida albicans [8]; [32])?
The MIC was 1 µg/mL (≈ 7.69 µM).

And the Activity (Candida albicans [29])?
Its Activity is 30.

And the Zone size (Escherichia coli [9])?
The Zone size was 40 mm.

What about the Activity (Candida albicans [30]) of the same molecule?
The Activity was 44.

What about the Zone size (Escherichia coli [14]) of the same molecule?
The Zone size was 41 mm.

What about the Zone size (Escherichia coli [16]) of the same molecule?
Its Zone size is 46 mm.

What about the Zone size (Escherichia coli [17]) of the same molecule?
The Zone size was 38 mm.

And the Zone size (Escherichia coli [22])?
Its Zone size is 38 mm.

And the Zone size (Escherichia coli [23])?
Its Zone size is 33 mm.

What about the Activity (Candida albicans [31]) of the same molecule?
The Activity was 30.

What about the Zone size (Escherichia coli [26]) of the same molecule?
The Zone size was 40 mm.
